The values that follow come from ChEMBL document CHEMBL3734685, “2-Aminopyrimidines as dual adenosine A1/A2A antagonists” (Eur J Med Chem, 2015).

For one data set, the target named is T1, Adenosine receptor A1 (Rattus norvegicus, UniProt P25099).
T1 sequence (P25099 whole entry): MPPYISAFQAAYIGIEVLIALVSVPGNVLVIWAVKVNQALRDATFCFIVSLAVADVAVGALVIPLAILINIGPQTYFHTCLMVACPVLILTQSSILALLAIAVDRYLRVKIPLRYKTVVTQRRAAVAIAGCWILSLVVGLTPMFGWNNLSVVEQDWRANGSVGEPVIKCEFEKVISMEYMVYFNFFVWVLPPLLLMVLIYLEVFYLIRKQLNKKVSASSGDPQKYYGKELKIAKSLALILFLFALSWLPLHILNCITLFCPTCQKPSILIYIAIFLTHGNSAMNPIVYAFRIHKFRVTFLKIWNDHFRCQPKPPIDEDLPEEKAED
Kind of data set: Displacement of [3H]DPCPX from adenosine A1 receptor in Sprague-Dawley rat whole brain membranes after 1 hr by scintillation counting analysis. Further details: species or system Membrane. Put shortly:
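Male rat whole-brain homogenate in 50 mM Tris (pH 7.7), ~5 mg original tissue per incubation, with 0.1 units adenosine deaminase and 0.1 nM [3H]DPCPX. Incubated 1 h, filtered on GF/B, counted by scintillation. IC50 from one-site competition, converted to Ki by Cheng-Prusoff. Duplicates, mean ± SEM.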
Background: In a radioligand displacement assay an active substance lowers the binding of a labelled ligand.

The nature of data set [1]: Cytotoxicity against human HeLa cells assessed as cell viability at 1 uM after 24 hrs by MTT assay. It is filed as cell-based. As to conditions: read-out: Activity. The gist of the method:
(§1)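 HeLa cells grown to confluence in DMEM with 10% FBS, penicillin/streptomycin and fungizone at 37 °C, 10% CO2. Seeded at 500 000 cells/well, then after 24 h switched to serum-free DMEM with test compound (DMSO stocks, filtered). Exposure lasted 24 h at 37 °C. Read-out was MTT 0.5%, 2 h in the dark, formazan dissolved in isopropanol, absorbance 560. Formic-acid lysis set 0% viability and untreated wells 100%. Triplicate, mean ± SD.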

For data set [2], the species on record is Rattus norvegicus. The data set can be described thus: Selectivity index, ratio of Ki for adenosine A2A receptor in Sprague-Dawley rat striatal membranes to Ki for adenosine A1 receptor in Sprague-Dawley rat whole brain membranes. The gist of the method:
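Ratio of two Ki values. A2A: rat striatal membranes (~10 mg tissue) in 50 mM Tris pH 7.7 with 10 mM MgCl2, 0.2 units adenosine deaminase, 50 nM CPA and 4 nM [3H]NECA. A1: whole-brain membranes with [3H]DPCPX 0.1 nM. Test compound 0–100 µM, 1 h incubation, filtration and scintillation counting. Non-specific binding with 100 µM CPA. Duplicate determinations.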

Data set [3] can be described thus: Cytotoxicity against human HeLa cells assessed as cell viability at 10 uM after 24 hrs by MTT assay. Conditions: read-out: Activity. It is filed as cell-based. Put shortly: as §1
For orientation: Tetrazolium dyes change colour on reduction, which living cells bring about.

The target of the next data set is Adenosine receptor A2a (Rattus norvegicus, UniProt P30543). The data set can be described thus: Displacement of [3H]NECA from adenosine A2A receptor in Sprague-Dawley rat striatal membranes after 1 hr by scintillation counting analysis. Details: species or system Striatum, Membrane.
Data set [4] has as its system Rattus norvegicus. The data set can be described thus: Reduction in haloperiodol induced catalepsy time in Sprague-Dawley rat at 0.1 to 2 mg/kg, ip dosed 30 mins after halperiodol challenge measured 60 mins after halperiodol challenge.
Data set [5] concerns Rattus norvegicus. Kind of data set: Reduction in haloperiodol induced catalepsy time in Sprague-Dawley rat at 1 to 2 mg/kg, ip dosed 30 mins after halperiodol challenge measured 60 mins after halperiodol challenge.

Calls of active or inactive are those of the source. The rule behind the calls is not given here.

Sequence of Adenosine receptor A2a (P30543 whole entry): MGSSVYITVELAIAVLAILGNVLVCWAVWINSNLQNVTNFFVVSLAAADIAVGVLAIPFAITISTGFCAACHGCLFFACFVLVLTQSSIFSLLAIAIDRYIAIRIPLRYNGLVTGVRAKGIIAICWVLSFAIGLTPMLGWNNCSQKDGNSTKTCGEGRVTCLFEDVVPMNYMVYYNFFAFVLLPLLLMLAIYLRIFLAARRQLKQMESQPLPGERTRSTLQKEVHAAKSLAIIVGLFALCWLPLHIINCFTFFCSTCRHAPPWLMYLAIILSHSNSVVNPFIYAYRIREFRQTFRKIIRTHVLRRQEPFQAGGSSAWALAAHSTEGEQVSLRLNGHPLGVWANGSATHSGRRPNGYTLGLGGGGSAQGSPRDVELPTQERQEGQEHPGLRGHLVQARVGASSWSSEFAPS

In the case of `CCN1CCN(C(=O)c2cccc(-c3cc(-c4ccc(C)o4)nc(N)n3)c2)CC1`, the figures for the Ki at Adenosine receptor A1 and on Adenosine receptor A2a were 37.5 nM and 30.9 nM, respectively. The viability at 24 h, 1 µM in data set [1] stood at 65.7%. Besides, the Ratio Ki in the data set listed under Rattus norvegicus [2] was 0.8. Also, the viability at 24 h, 10 µM in data set [3] worked out at 60.1%.
On to `Cc1ccc(-c2cc(-c3cccc(C(=O)N4CCCC4)c3)nc(N)n2)o1`, for which the Ki (commonly a measure of affinity in units of concentration, obtained from inhibition or displacement) on Adenosine receptor A1 worked out at 36.8 nM; at Adenosine receptor A2a, 58.2 nM. In addition, in data set [1], the viability at 24 h, 1 µM worked out at 101%. Besides, the Ratio Ki in the data set filed under Rattus norvegicus [2] was found to be 1.6. Also, the viability at 24 h, 10 µM in data set [3] was determined as 67.9%.
Turning to `Nc1nc(-c2ccccc2)cc(-c2cccc(Cl)c2)n1`, the Ki at Adenosine receptor A1 was found to be 22.8 nM; on Adenosine receptor A2a, 948 nM. The Ratio Ki in the data set filed under Rattus norvegicus [2] stood at 42.
For `Cc1ccc(-c2cc(-c3cccc(C(=O)N4CCCCC4)c3)nc(N)n2)o1`, the Ki at Adenosine receptor A1 worked out at 9.54 nM; at Adenosine receptor A2a, 6.34 nM. In the data set with Rattus norvegicus [4], the outcome was Active. Besides, the viability at 24 h, 1 µM in data set [1] came out at 64.3%. Moreover, the Ratio Ki in the data set listed under Rattus norvegicus [2] stood at 0.7. The viability at 24 h, 10 µM in data set [3] was 61.6%.
In the case of `COc1cccc(-c2cc(-c3ccc(C)o3)nc(N)n2)c1`, the results for the Ki on Adenosine receptor A1 and at Adenosine receptor A2a were 145 nM and 409 nM, respectively. Besides, the Ratio Ki in the data set filed under Rattus norvegicus [2] stood at 2.8.
The corresponding values for `COc1ccc(-c2cc(-c3ccc(C)o3)nc(N)n2)cc1OC` are 650 nM, 2780 nM and 4.3.
Regarding `Nc1nc(-c2ccc(F)cc2)cc(-c2ccco2)n1`, the figures for the Ki at Adenosine receptor A1 and on Adenosine receptor A2a were 158 nM and 257 nM, respectively. Also, the Ratio Ki in the data set listed under Rattus norvegicus [2] stood at 1.6.
For `Cc1ccc(-c2cc(-c3ccc(Cl)cc3)nc(N)n2)o1` the same measures were 434 nM, 3320 nM and 7.6.
On to `Nc1nc(-c2cccc(Cl)c2)cc(-c2ccco2)n1`, for which the figures for the Ki at Adenosine receptor A1 and on Adenosine receptor A2a were 39.1 nM and 245 nM, respectively. Further, the Ratio Ki in the data set filed under Rattus norvegicus [2] is 6.3.
The corresponding values for `COc1cccc(-c2cc(-c3ccco3)nc(N)n2)c1` are 61.4 nM, 249 nM and 4.1.
In the case of `Cc1ccc(-c2cc(-c3cccc(C(=O)N4CCN(C)CC4)c3)nc(N)n2)o1`, the result with Rattus norvegicus [5] was Active. Moreover, the Ki on Adenosine receptor A1 was 136 nM; at Adenosine receptor A2a it was 16.3 nM. Besides, in data set [1], the viability at 24 h, 1 µM stood at 107%. Besides, the Ratio Ki in the data set listed under Rattus norvegicus [2] came to 0.1. Also, the viability at 24 h, 10 µM in data set [3] is 76.8%.
Turning to `Cc1ccc(-c2cc(-c3cccc(Cl)c3)nc(N)n2)o1`, the Ki at Adenosine receptor A1 amounted to 129 nM; at Adenosine receptor A2a, 399 nM. In addition, the Ratio Ki in the data set listed under Rattus norvegicus [2] turned out to be 3.1.
As to `Cc1ccc(-c2cc(-c3cccc(C(=O)N4CCOCC4)c3)nc(N)n2)o1`, the Ki on Adenosine receptor A1 stood at 52.1 nM; on Adenosine receptor A2a, 29.3 nM. Besides, the viability at 24 h, 1 µM in data set [1] turned out to be 98.6%. The Ratio Ki in the data set filed under Rattus norvegicus [2] was found to be 0.6. Moreover, the viability at 24 h, 10 µM in data set [3] is 81.7%.
